In ChEMBL document CHEMBL3243924, “Synthesis and biological activity of 5-fluoro- and 5-methyl-1,3-oxazine-2,6(3H)-dione” (J Med Chem, 1979):

How the values were obtained:
Enterococcus faecium [1] = assay: Growth inhibition of Streptococcus faecium; assay type: functional
Escherichia coli = assay: Growth inhibition of Escherichia coli; assay type: functional
L1210 = assay: Growth inhibition of mouse L1210 cells; assay type: functional
Enterococcus faecium [2] = assay: Growth inhibition of Streptococcus faecium assessed as [I]/[S] for 50% growth inhibition in presence of 1 uM to 1 mM thymine; assay type: functional
Enterococcus faecium [3] = assay: Growth inhibition of Streptococcus faecium assessed as [I]/[S] for 50% growth inhibition in presence of 1 uM to 1 mM thymidine; assay type: functional
Enterococcus faecium [4] = assay: Growth inhibition of Streptococcus faecium assessed as inhibition index [I]/[S] for 50% growth inhibition in presence of 1 uM to 1 mM 2'-deoxyuridine; assay type: functional
Enterococcus faecium [5] = assay: Growth inhibition of Streptococcus faecium assessed as [I]/[S] for 50% growth inhibition in presence of 1 uM to 1 mM uracil; assay type: functional
Enterococcus faecium [6] = assay: Growth inhibition of Streptococcus faecium assessed as [I]/[S] for 50% growth inhibition in presence of 1 uM to 1 mM uridine; assay type: functional
Enterococcus faecium [7] = assay: Growth inhibition of Streptococcus faecium assessed as [I]/[S] for 50% growth inhibition in presence of 1 uM to 1 mM 2'-deoxycytidine; assay type: functional
Enterococcus faecium [8] = assay: Growth inhibition of Streptococcus faecium assessed as [I]/[S] for 50% growth inhibition in presence of 1 uM to 1 mM cytidine; assay type: functional
Enterococcus faecium [9] = assay: Growth inhibition of Streptococcus faecium assessed as [I]/[S] for 50% growth inhibition in presence of 1 uM to 1 mM cytosine; assay type: functional
[10] = Stability of the compound in bacterial growth medium assessed as compound degradation at pH 7.2; conditions: buffer
Summary of the method: (§1)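 Compound held in bacterial growth medium at pH 7.2. Degradation was followed as the time-dependent decrease in UV absorbance at 306 nm.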

[11] = Stability of the compound in bacterial growth medium by UV spectra analysis; summary of the method: as §1
[12] = Stability of the compound in mouse […] cell growth medium assessed as compound degradation
[13] = Half life in synthetic growth medium at 37 degC
[14] = Stability of the compound in synthetic growth medium assessed as compound remaining at 37 degC after 16 hrs; assay type: physicochemical; conditions: read-out: Stability

Row | Structure (SMILES) | ID50 (Enterococcus faecium [1]) | ID50 (Escherichia coli) | ID50 (L1210) | Ratio (Enterococcus faecium [2]) | Ratio (Enterococcus faecium [3]) | Ratio (Enterococcus faecium [4]) | Ratio (Enterococcus faecium [5]) | Ratio (Enterococcus faecium [6]) | Ratio (Enterococcus faecium [7]) | Ratio (Enterococcus faecium [8]) | Ratio (Enterococcus faecium [9]) | Stability [10] | Stability [11] | Stability [12] | half-life [13] | remaining at 16 h [14]
1 | O=c1[nH]cc(F)c(=O)o1 | 9 ×10⁻⁸ M | 1 ×10⁻⁷ M | 1 ×10⁻⁵ M | 120 | 110 | 100 | 90 | 90 | 10 | 8 | 7 | Unstable | Unstable | Unstable | 4 h | 
2 | O=c1cc[nH]c(=O)o1 | 2 ×10⁻⁵ M | 4 ×10⁻⁷ M | 4 ×10⁻⁵ M |  |  |  |  |  |  |  |  |  |  |  |  | 15%
3 | Cc1c[nH]c(=O)oc1=O | >1 ×10⁻⁴ M | 3 ×10⁻⁴ M | >1 ×10⁻⁴ M |  |  |  |  |  |  |  |  |  |  |  |  | 
